Data from ChEMBL document CHEMBL1146365, “Synthesis and biological evaluation of new N-(2-hydroxy-4(or 5)-nitro/aminophenyl)benzamides and phenylacetamides as antimicrobial agents” (2007).
In brackets after ≈: the same amount, converted by molar mass.

What was measured:
Bacillus subtilis [1] = experiment: Antibacterial activity against drug-resistant Bacillus subtilis assessed after 24 hrs by serial dilution method
Klebsiella pneumoniae [2] = experiment: Antibacterial activity against Klebsiella pneumoniae RSHM 574 assessed after 24 hrs by serial dilution method
Staphylococcus aureus [3] = experiment: Antibacterial activity against drug-resistant Staphylococcus aureus assessed after 24 hrs by serial dilution method
Bacillus subtilis [4] = experiment: Antibacterial activity against Bacillus subtilis ATCC 6633 assessed after 24 hrs by serial dilution method; type: functional; details: ATCC 6633, 24 h
Outline: (§1)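 Strains were subcultured twice on MHA at 37 °C overnight. Inoculum was diluted from McFarland 0.5 to 10^5 cfu/ml, giving 10^4 cfu/ml in wells. Solvent, medium and organism-only controls were included. Incubated 37 °C, humid chamber, 24 h, in triplicate. MIC = lowest concentration with no macroscopic growth.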

Candida albicans [5] = experiment: Antifungal activity against Candida albicans ATCC 10231 assessed after 48 hrs by serial dilution method; type: functional; details: ATCC 10231, 48 h
Outline: (§2)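 Broth microdilution per CLSI M27-A in RPMI-1640 with L-glutamine, MOPS-buffered pH 7, with 2-fold compound dilutions. Yeasts were subcultured twice on SDA at 35 °C for 24–48 h. Inoculum was diluted from McFarland 0.5 to 10^4 cfu/ml, giving 10^3 cfu/ml in wells. Incubated 35 °C, humid chamber, 48 h, in triplicate. MIC = lowest concentration with no macroscopic growth.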

Escherichia coli [6] = experiment: Antibacterial activity against Escherichia coli isolate assessed after 24 hrs by serial dilution method; type: functional
Outline: as §1

Candida albicans [7] = experiment: Antifungal activity against Candida albicans isolate assessed after 48 hrs by serial dilution method; type: functional
Outline: as §2

Pseudomonas aeruginosa [8] = experiment: Antibacterial activity against Pseudomonas aeruginosa ATCC […] assessed after 24 hrs by serial dilution method
Escherichia coli [9] = experiment: Antibacterial activity against Escherichia coli ATCC assessed after 24 hrs by serial dilution method
Pseudomonas aeruginosa [10] = experiment: Antibacterial activity against Pseudomonas aeruginosa isolate assessed after 24 hrs by serial dilution method; type: functional
Outline: as §1

Klebsiella pneumoniae [11] = experiment: Antibacterial activity against Klebsiella pneumoniae isolate assessed after 24 hrs by serial dilution method; type: functional
Outline: as §1

Staphylococcus aureus [12] = experiment: Antibacterial activity against Staphylococcus aureus ATCC 25923 assessed after 24 hrs by serial dilution method; type: functional; details: ATCC 25923, 24 h
Outline: as §1

Compound | MIC (Bacillus subtilis [1]) [µg/mL] | MIC (Klebsiella pneumoniae [2]) [µg/mL] | MIC (Staphylococcus aureus [3]) [µg/mL] | MIC (Bacillus subtilis [4]) [µg/mL] | MIC (Candida albicans [5]) [µg/mL] | MIC (Escherichia coli [6]) [µg/mL] | MIC (Candida albicans [7]) [µg/mL] | MIC (Pseudomonas aeruginosa [8]) [µg/mL] | MIC (Escherichia coli [9]) [µg/mL] | MIC (Pseudomonas aeruginosa [10]) [µg/mL] | MIC (Klebsiella pneumoniae [11]) [µg/mL] | MIC (Staphylococcus aureus [12]) [µg/mL]
CCc1ccc(C(=O)Nc2ccc(N)cc2O)cc1 | 31.2 (≈ 122 µM) | 125 (≈ 488 µM) | 7.8 (≈ 30.4 µM) | 250 (≈ 975 µM) | 125 (≈ 488 µM) | 250 (≈ 975 µM) | 125 (≈ 488 µM) | 250 (≈ 975 µM) | 125 (≈ 488 µM) | 250 (≈ 975 µM) | 250 (≈ 975 µM) | 125 (≈ 488 µM)
O=C(Cc1ccc(Cl)cc1)Nc1ccc([N+](=O)[O-])cc1O | 31.2 (≈ 102 µM) | 125 (≈ 408 µM) | 125 (≈ 408 µM) | 250 (≈ 815 µM) | 125 (≈ 408 µM) | 125 (≈ 408 µM) | 125 (≈ 408 µM) | 125 (≈ 408 µM) | 125 (≈ 408 µM) | 250 (≈ 815 µM) | 125 (≈ 408 µM) | 125 (≈ 408 µM)
O=C(Cc1ccc(F)cc1)Nc1ccc([N+](=O)[O-])cc1O | 31.2 (≈ 108 µM) | 250 (≈ 861 µM) | 62.5 (≈ 215 µM) | 250 (≈ 861 µM) | 125 (≈ 431 µM) | 250 (≈ 861 µM) | 125 (≈ 431 µM) | 125 (≈ 431 µM) | 125 (≈ 431 µM) | 250 (≈ 861 µM) | 125 (≈ 431 µM) | 125 (≈ 431 µM)
Cc1ccc(CC(=O)Nc2ccc(N)cc2O)cc1 | 62.5 (≈ 244 µM) | 125 (≈ 488 µM) | 62.5 (≈ 244 µM) | 62.5 (≈ 244 µM) | 125 (≈ 488 µM) | 250 (≈ 975 µM) | 250 (≈ 975 µM) | 125 (≈ 488 µM) | 125 (≈ 488 µM) | 250 (≈ 975 µM) | 250 (≈ 975 µM) | 250 (≈ 975 µM)
Nc1ccc(NC(=O)Cc2ccc(Br)cc2)c(O)c1 | 125 (≈ 389 µM) | 125 (≈ 389 µM) | 31.2 (≈ 97.3 µM) | 125 (≈ 389 µM) | 125 (≈ 389 µM) | 125 (≈ 389 µM) | 250 (≈ 778 µM) | 250 (≈ 778 µM) | 125 (≈ 389 µM) | 250 (≈ 778 µM) | 125 (≈ 389 µM) | 125 (≈ 389 µM)
CC1COc2c(N3CCN(C)CC3)c(F)cc3c(=O)c(C(=O)O)cn1c23 (configuration not stated) [OFLOXACIN] | 32 (≈ 88.6 µM) | 64 (≈ 177 µM) | > 4100 | > 4100 | – | 32 (≈ 88.6 µM) | – | 8 (≈ 22.1 µM) | – | – | 64 (≈ 177 µM) | > 4100

Continued by falling MIC (Bacillus subtilis [1]), values first:

MIC (Bacillus subtilis [1]) [µg/mL] | MIC (Klebsiella pneumoniae [2]) [µg/mL] | MIC (Staphylococcus aureus [3]) [µg/mL] | MIC (Bacillus subtilis [4]) [µg/mL] | MIC (Candida albicans [5]) [µg/mL] | MIC (Escherichia coli [6]) [µg/mL] | MIC (Candida albicans [7]) [µg/mL] | MIC (Pseudomonas aeruginosa [8]) [µg/mL] | MIC (Escherichia coli [9]) [µg/mL] | MIC (Pseudomonas aeruginosa [10]) [µg/mL] | MIC (Klebsiella pneumoniae [11]) [µg/mL] | MIC (Staphylococcus aureus [12]) [µg/mL] | Compound
62.5 (≈ 226 µM) | 31.2 (≈ 113 µM) | 15.6 (≈ 56.5 µM) | 3.9 (≈ 14.1 µM) | 62.5 (≈ 226 µM) | 125 (≈ 453 µM) | 62.5 (≈ 226 µM) | 62.5 (≈ 226 µM) | 125 (≈ 453 µM) | 125 (≈ 453 µM) | 125 (≈ 453 µM) | 7.8 (≈ 28.2 µM) | O=C(Nc1cc([N+](=O)[O-])ccc1O)c1ccc(F)cc1
62.5 (≈ 240 µM) | 125 (≈ 480 µM) | 62.5 (≈ 240 µM) | 250 (≈ 961 µM) | 125 (≈ 480 µM) | 125 (≈ 480 µM) | 125 (≈ 480 µM) | 125 (≈ 480 µM) | 62.5 (≈ 240 µM) | 125 (≈ 480 µM) | 125 (≈ 480 µM) | 125 (≈ 480 µM) | Nc1ccc(NC(=O)Cc2ccc(F)cc2)c(O)c1
31.2 (≈ 108 µM) | 125 (≈ 431 µM) | 31.2 (≈ 108 µM) | 15.6 (≈ 53.7 µM) | 250 (≈ 861 µM) | 250 (≈ 861 µM) | 125 (≈ 431 µM) | 250 (≈ 861 µM) | 62.5 (≈ 215 µM) | 250 (≈ 861 µM) | 125 (≈ 431 µM) | 31.2 (≈ 108 µM) | O=C(Cc1ccc(F)cc1)Nc1cc([N+](=O)[O-])ccc1O
31.2 (≈ 121 µM) | 125 (≈ 484 µM) | 125 (≈ 484 µM) | 31.2 (≈ 121 µM) | 62.5 (≈ 242 µM) | 250 (≈ 968 µM) | 125 (≈ 484 µM) | 125 (≈ 484 µM) | 125 (≈ 484 µM) | 250 (≈ 968 µM) | 250 (≈ 968 µM) | 62.5 (≈ 242 µM) | O=C(Nc1ccc([N+](=O)[O-])cc1O)c1ccccc1
31.2 (≈ 102 µM) | 250 (≈ 814 µM) | 7.8 (≈ 25.4 µM) | 62.5 (≈ 203 µM) | 250 (≈ 814 µM) | 250 (≈ 814 µM) | 125 (≈ 407 µM) | 250 (≈ 814 µM) | 125 (≈ 407 µM) | 250 (≈ 814 µM) | 250 (≈ 814 µM) | 125 (≈ 407 µM) | Nc1ccc(NC(=O)c2ccc(Br)cc2)c(O)c1
15.6 (≈ 49.6 µM) | 125 (≈ 398 µM) | 1.95 (≈ 6.2 µM) | 7.8 (≈ 24.8 µM) | 250 (≈ 795 µM) | 250 (≈ 795 µM) | 125 (≈ 398 µM) | 125 (≈ 398 µM) | 125 (≈ 398 µM) | 250 (≈ 795 µM) | 250 (≈ 795 µM) | 7.8 (≈ 24.8 µM) | CC(C)(C)c1ccc(C(=O)Nc2ccc([N+](=O)[O-])cc2O)cc1
7.8 (≈ 27.4 µM) | 125 (≈ 440 µM) | 7.8 (≈ 27.4 µM) | 15.6 (≈ 54.9 µM) | 62.5 (≈ 220 µM) | 125 (≈ 440 µM) | 62.5 (≈ 220 µM) | 62.5 (≈ 220 µM) | 125 (≈ 440 µM) | 62.5 (≈ 220 µM) | 125 (≈ 440 µM) | 15.6 (≈ 54.9 µM) | CC(C)(C)c1ccc(C(=O)Nc2ccc(N)cc2O)cc1
